Active and inactive are the calls of the source. No cut-off for these calls is given here.
Tests used:
[1] = system: HepG2; experiment: Antiproliferative activity against human HepG2 cells assessed as cell growth inhibition at 20 uM incubated for 48 hrs by MTT assay relative to control; format: functional
[2] = system: Bel-7402; experiment: Antiproliferative activity against human Bel-7402 cells assessed as cell growth inhibition incubated for 48 hrs by MTT assay; format: functional, cell-based; details: Bel-7402, 48 h
Procedure, shortened: (§1)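 Cells seeded in 96-well plates and exposed to compounds for 48 h; viability read by MTT. Each experiment repeated three times. SK-OV-3 grown in McCOY's 5A, Bel-7402 and HL-7702 in RPMI-1640, HepG2 in DMEM, Caco-2 in MEM.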

[3] = system: Caco-2; experiment: Antiproliferative activity against human Caco-2 cells assessed as cell growth inhibition incubated for 48 hrs by MTT assay; format: functional, cell-based; details: Caco-2, 48 h; procedure, shortened: as §1
[4] = system: L02; experiment: Cytotoxicity against human HL7702 cells assessed as cell growth inhibition incubated for 48 hrs by MTT assay; format: cell-based; details: L02, 48 h; procedure, shortened: as §1
[5] = target: T1, Poly [ADP-ribose] polymerase 1 (Homo sapiens, UniProt P09874); experiment: Inhibition of human recombinant GST-tagged PARP-1 expressed in Escherichia coli assessed as reduction in NAD+-dependent ADP ribosylation incubated for 30 mins in presence and NAD by resazurin dye based fluorescence analysis
T1 sequence (P09874 whole entry): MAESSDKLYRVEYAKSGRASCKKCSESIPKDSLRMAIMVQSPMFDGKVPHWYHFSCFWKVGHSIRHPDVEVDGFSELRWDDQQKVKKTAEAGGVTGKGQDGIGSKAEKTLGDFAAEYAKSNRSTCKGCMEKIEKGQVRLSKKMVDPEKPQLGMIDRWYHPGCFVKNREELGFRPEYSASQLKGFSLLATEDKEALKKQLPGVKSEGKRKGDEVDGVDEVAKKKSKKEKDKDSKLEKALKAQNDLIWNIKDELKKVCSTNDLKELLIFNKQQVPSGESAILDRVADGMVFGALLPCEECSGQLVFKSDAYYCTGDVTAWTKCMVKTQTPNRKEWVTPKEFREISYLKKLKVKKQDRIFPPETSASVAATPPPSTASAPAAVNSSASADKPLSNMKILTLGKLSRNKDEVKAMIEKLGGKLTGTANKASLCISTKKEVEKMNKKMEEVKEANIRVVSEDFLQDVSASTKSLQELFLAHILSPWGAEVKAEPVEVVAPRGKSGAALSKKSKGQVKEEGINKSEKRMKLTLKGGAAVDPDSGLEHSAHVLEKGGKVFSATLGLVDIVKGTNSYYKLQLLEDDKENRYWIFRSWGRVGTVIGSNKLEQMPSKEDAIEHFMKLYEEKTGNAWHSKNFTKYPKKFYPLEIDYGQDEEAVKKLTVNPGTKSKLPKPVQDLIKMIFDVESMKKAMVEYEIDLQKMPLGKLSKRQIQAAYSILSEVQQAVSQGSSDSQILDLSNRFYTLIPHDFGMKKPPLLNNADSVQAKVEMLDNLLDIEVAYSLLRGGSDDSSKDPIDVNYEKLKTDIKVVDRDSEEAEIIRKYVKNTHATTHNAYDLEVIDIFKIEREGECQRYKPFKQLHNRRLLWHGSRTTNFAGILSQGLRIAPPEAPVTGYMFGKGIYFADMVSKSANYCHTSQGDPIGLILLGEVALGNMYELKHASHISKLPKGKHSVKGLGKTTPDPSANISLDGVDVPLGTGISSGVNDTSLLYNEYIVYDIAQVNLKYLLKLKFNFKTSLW

[6] = target: Poly [ADP-ribose] polymerase 2 (Homo sapiens, UniProt Q9UGN5); experiment: Inhibition of human recombinant N-terminal GST-tagged PARP-2 expressed in Baculovirus infected Sf9 cells assessed as reduction in NAD+-dependent ADP ribosylation using histone mixture (H2A and H2B) as substrate in presence of activated DNA incubated for 30 mins by chemiluminescence assay
Poly [ADP-ribose] polymerase 2, sequence (Q9UGN5 whole entry): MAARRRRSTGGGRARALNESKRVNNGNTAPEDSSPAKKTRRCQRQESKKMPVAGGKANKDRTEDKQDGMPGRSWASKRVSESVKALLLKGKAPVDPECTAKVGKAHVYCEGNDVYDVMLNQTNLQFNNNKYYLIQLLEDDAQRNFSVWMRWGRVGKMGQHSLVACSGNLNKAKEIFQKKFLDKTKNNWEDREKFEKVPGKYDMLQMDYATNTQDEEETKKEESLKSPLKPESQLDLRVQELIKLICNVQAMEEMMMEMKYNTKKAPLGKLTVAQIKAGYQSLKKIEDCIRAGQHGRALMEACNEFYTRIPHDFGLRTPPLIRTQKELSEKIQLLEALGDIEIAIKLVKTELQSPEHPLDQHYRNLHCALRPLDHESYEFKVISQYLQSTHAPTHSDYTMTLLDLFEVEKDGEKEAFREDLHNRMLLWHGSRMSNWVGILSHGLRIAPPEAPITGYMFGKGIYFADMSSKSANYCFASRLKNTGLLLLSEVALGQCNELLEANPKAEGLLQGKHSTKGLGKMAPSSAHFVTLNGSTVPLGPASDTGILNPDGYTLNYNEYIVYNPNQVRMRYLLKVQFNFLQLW

[7] = Selectivity index, ratio of IC50 for inhibition of human recombinant N-terminal GST-tagged PARP-2 to IC50 for inhibition of human recombinant GST-tagged PARP-1
[8] = target: T1, Poly [ADP-ribose] polymerase 1; experiment: Inhibition of PARP-1 in human SKOV3 cells assessed as decrease in MCM5 protein expression level at 2.5 to 10 uM incubated for 48 hrs by western blot analysis; format: cell-based; details: SK-OV-3, dose 2.5-10 µM
Procedure, shortened: (§2)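 SK-OV-3 cells were grown in McCOY's 5A, seeded in 6-well plates and treated for 48 h. Lysate proteins were separated by 8-15 % SDS-PAGE and transferred to PVDF membranes. Membranes were blocked in 5 % nonfat milk, probed with primary antibody overnight at 4 °C and with HRP secondary antibody for 1 h at room temperature, then detected by enhanced chemiluminescence. Images are representative of 3 independent experiments.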

[9] = target: T1, Poly [ADP-ribose] polymerase 1; experiment: Inhibition of PARP-1 in human SKOV3 cells assessed as decrease in MCM6 protein expression level at 2.5 to 10 uM incubated for 48 hrs by western blot analysis; format: cell-based; details: SK-OV-3, dose 2.5-10 µM; procedure, shortened: as §2
[10] = system: SK-OV-3; experiment: Induction of apoptosis in human SKOV3 cells assessed as increase in Bax expression at 2.5 to 10 uM incubated for 48 hrs by western blot analysis; format: functional, cell-based; details: dose 2.5-10 µM
[11] = system: SK-OV-3; experiment: Induction of apoptosis in human SKOV3 cells assessed as decrease in Bcl-2 expression at 2.5 to 10 uM incubated for 48 hrs by western blot analysis; format: functional, cell-based; details: dose 2.5-10 µM
[12] = system: SK-OV-3; experiment: Induction of cell cycle arrest in human SKOV3 cells assessed as reduction in cyclin B1 expression at 2.5 to 10 uM incubated for 48 hrs by western blot analysis; format: functional, cell-based; details: dose 2.5-10 µM
[13] = system: SK-OV-3; experiment: Induction of autophagy in human SKOV3 cells assessed as LC3-I protein expression at 10 uM incubated for 48 hrs by western blot analysis; format: functional, cell-based
Procedure, shortened: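 SK-OV-3 cells in 6-well plates treated 48 h. Lysates separated by 8-15% SDS-PAGE and transferred to PVDF. Membranes blocked in 5% milk and probed overnight at 4 °C with LC3 or Beclin 1 antibodies. HRP secondary applied 1 h at room temperature; detection by ECL.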

[14] = system: SK-OV-3; experiment: Antitumor activity against human SKOV3 cells xenografted in Balb/c nude mouse assessed as tumor growth inhibition administered orally for 21 days and measured every third day; format: functional, cell-based; details: dose 25-50 mg/kg, time 21.0 day
Procedure, shortened: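 Female BALB/c nu/nu mice, 6-8 weeks old, kept under SPF conditions. Each received 5×10^6 SK-OV-3 cells s.c. At 80–120 mm3 tumour volume, mice were split into four groups (n=6). […] Caliper measurement every three days; volume = X × (Y2/2).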

[15] = system: SK-OV-3; experiment: Antitumor activity against human SKOV3 cells xenografted in Balb/c nude mouse assessed as reduction in Ki67 expression in tumor at 25 to 50 mg/kg, po for 21 days by immunohistochemistry analysis; format: functional, organism-based; details: dose 25-50 mg/kg, time 21.0 day
Procedure, shortened: (§3)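 SK-OV-3 xenografts in female BALB/c nude mice were dosed orally at 25 or 50 mg/kg in 0.5% CMC-Na for 21 days. Tumours were then snap-frozen in liquid nitrogen or fixed in 10% neutral-buffered formalin. Analysis used western blotting, H&E and immunohistochemistry on paraffin sections (Ki67, γ-H2AX).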

[16] = system: SK-OV-3; experiment: Antitumor activity against human SKOV3 cells xenografted in Balb/c nude mouse assessed as increase in gamma-H2AX expression in tumor at 25 to 50 mg/kg, po for 21 days by immunohistochemistry analysis; format: functional, organism-based; details: dose 25-50 mg/kg, time 21.0 day; procedure, shortened: as §3
[17] = system: SK-OV-3; experiment: Antitumor activity against human SKOV3 cells xenografted in Balb/c nude mouse assessed as increase in gamma-H2AX protein expression in tumor at 25 to 50 mg/kg, po for 21 days by western blot analysis; format: functional, organism-based; details: dose 25-50 mg/kg, time 21.0 day; procedure, shortened: as §3
[18] = Half-life in Sprague-Dawley rat at 2 mg/kg, iv by LC/MS/MS analysis; format: ADME, organism-based; details: in vivo
Procedure, shortened: (§4)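 Male Sprague-Dawley rats, 4 per group, dosed once orally at 10 mg/kg or intravenously at 2 mg/kg. Blood taken from the saphenous vein for plasma. Drug levels measured by LC-MS-MS, with parameters derived by noncompartmental analysis.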

[19] = Tmax in Sprague-Dawley rat at 10 mg/kg, po by LC/MS/MS analysis; format: ADME, organism-based; details: in vivo; procedure, shortened: as §4
[20] = Oral bioavailability in Sprague-Dawley rat at 10 mg/kg by LC/MS/MS analysis; format: ADME, organism-based; details: in vivo; procedure, shortened: as §4
[21] = Subacute toxicity in SPF Kunming mouse assessed as change in liver at 1000 mg/kg, po administered for 14 days by H and E staining based microscopic analysis; format: organism-based; details: in vivo, 336 h, time 14 day
Procedure, shortened: (§5)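 Twenty SPF Kunming mice (18 - 22 g), half male and half female, randomised into 2 groups of 5 males + 5 females. Treated group dosed orally at 1000 mg/kg once daily for 14 days. Death, clinical signs and body weight monitored. After 14 days: isoflurane anaesthesia, decapitation, tissues collected for H&E histology.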

[22] = Subacute toxicity in SPF Kunming mouse assessed as change in kidney at 1000 mg/kg, po administered for 14 days by H and E staining based microscopic analysis; format: organism-based; details: in vivo, 336 h, time 14 day; procedure, shortened: as §5
[23] = Subacute toxicity in SPF Kunming mouse assessed as change in heart at 1000 mg/kg, po administered for 14 days by H and E staining based microscopic analysis; format: organism-based; details: in vivo, 336 h, time 14 day; procedure, shortened: as §5
[24] = target: T1, Poly [ADP-ribose] polymerase 1; experiment: Inhibition of PARP-1 in human SKOV3 cells assessed as increase in gammaH2AX expression level by immunofluorescence analysis; format: cell-based; details: SK-OV-3
[25] = target: T1, Poly [ADP-ribose] polymerase 1; experiment: Inhibition of PARP-1 in human SKOV3 cells assessed as intracellular poly-ADP ribose level at 2.5 to 10 uM incubated for 48 hrs by Western blot analysis; format: cell-based; details: SK-OV-3, dose 2.5-10 µM; procedure, shortened: as §2
[26] = target: T1, Poly [ADP-ribose] polymerase 1; details: dose 100.0 nM, time 30.0 min

COc1cc(/C=N/NC(N)=S)c(Br)c(Br)c1OC
inhibition at 20 µM [1]: 71.6% | IC50 [2]: 5.45 µM | IC50 [3]: 20.5 µM | IC50 [4]: 13.3 µM | IC50 [5]: 0.0295 µM | IC50 [6]: > 1 µM | Ratio IC50 [7]: > 33.9 | inhibition [8]: Active | inhibition [9]: Active | Activity [10]: Active | Activity [11]: Active | Activity [12]: Active | Activity [13]: Active | inhibition [14]: Dose-dependent effect | Activity [15]: Active | Activity [16]: Active | Activity [17]: Active | half-life [18]: 0.79 h | Tmax [19]: 2.5 h | F [20]: 47.3% | Activity [21]: Non-Toxic | Activity [22]: Non-Toxic | Activity [23]: Non-Toxic | inhibition [24]: Active | inhibition [25]: Active | inhibition [26]: 84.6%

Reference: ChEMBL document CHEMBL4765243, “Discovery of Novel Bromophenol-Thiosemicarbazone Hybrids as Potent Selective Inhibitors of Poly(ADP-ribose) Polymerase-1 (PARP-1) for Use in Cancer” (J Med Chem, 2019)
